One may read the EC50 as the concentration that produces a half-maximal response. Usually half-life stands for the time needed for the level to fall by half in the phase considered. Usually Papp stands for a coefficient for how fast a substance crosses the barrier. The Cmax is the maximum level reached in the sampled fluid or tissue. What is called bioavailability is dose-corrected exposure relative to a reference, in per cent. The inhibition is the change of the read-out against control, counted positive when it falls. One may read the fraction unbound as the share of the substance not bound to proteins or other matrix. What is called CL/F is clearance divided by bioavailability, as obtained after extravascular dosing. Usually Vd stands for the apparent volume that relates the amount in the body to the concentration in plasma or blood.

Results on four molecules are retold here after ChEMBL document CHEMBL1142359 (J Med Chem, 2008).

For data set [1], the target named is T1, Sodium/glucose cotransporter 2 (Homo sapiens, UniProt P31639).
T1 sequence (P31639 whole entry): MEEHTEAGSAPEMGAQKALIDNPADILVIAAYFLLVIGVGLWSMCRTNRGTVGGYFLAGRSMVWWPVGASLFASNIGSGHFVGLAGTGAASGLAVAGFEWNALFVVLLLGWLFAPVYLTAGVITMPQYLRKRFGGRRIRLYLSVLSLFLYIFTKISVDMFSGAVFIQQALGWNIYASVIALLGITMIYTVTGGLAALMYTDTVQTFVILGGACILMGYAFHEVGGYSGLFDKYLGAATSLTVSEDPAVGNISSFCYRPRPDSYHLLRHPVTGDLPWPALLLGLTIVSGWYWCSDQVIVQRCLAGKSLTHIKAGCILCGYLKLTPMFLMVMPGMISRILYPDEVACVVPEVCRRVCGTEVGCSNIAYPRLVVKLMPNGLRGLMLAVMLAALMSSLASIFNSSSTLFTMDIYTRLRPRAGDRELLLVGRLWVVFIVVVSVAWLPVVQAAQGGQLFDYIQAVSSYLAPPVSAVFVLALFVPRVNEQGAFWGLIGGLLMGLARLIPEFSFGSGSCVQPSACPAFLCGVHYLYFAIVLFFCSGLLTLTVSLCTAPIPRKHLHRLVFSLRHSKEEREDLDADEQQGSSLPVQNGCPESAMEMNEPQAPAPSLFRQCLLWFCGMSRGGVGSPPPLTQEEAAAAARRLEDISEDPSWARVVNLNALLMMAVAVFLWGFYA
The data set is described as follows: Inhibition of human SGLT2 expressed in CHO cells assessed as inhibition of [14C]AMG accumulation. The format is cell-based. In short, it runs like this: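 Radiolabeled α-methyl-D-glucopyranoside accumulation in Chinese hamster ovary cells stably expressing human or rat SGLT2. EC50 is taken as inhibition of that uptake. The assay was run in protein-free buffer, and n is given per value.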

Data set [2] can be described thus: Elimination half life in intra arterially dosed dog. The note with it: in vivo.
The nature of data set [3]: Permeability across human Caco-2 cells. (In general: Caco-2 monolayers are a common model of the intestinal barrier.)
Data set [4] is described as follows: in vivo. The note with it: rat, po, 1 mg/kg.
Data set [5] can be described thus: Oral bioavailability in rat. The note with it: in vivo.
For data set [6], the target named is T2, Solute carrier family 2, facilitated glucose transporter member 4 (Homo sapiens) (UniProt P14672).
T2 sequence (whole entry): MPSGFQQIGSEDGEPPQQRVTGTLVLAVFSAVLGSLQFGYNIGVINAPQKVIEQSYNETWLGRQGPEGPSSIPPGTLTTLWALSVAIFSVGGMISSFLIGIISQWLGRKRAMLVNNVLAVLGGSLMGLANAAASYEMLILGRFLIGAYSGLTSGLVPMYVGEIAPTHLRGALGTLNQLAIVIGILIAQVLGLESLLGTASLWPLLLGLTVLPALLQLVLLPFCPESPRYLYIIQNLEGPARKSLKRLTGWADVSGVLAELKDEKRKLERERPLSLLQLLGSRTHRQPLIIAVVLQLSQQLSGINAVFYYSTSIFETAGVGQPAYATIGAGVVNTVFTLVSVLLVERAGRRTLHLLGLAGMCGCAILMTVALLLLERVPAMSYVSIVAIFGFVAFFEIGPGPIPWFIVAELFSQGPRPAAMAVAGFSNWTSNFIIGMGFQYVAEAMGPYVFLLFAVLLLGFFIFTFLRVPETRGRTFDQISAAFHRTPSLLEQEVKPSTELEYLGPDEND
The note with it: 20 uM.

A short description of data set [7]: Elimination half life in intra arterially dosed rat. The note with it: in vivo.
Data set [8] can be described thus: Fraction unbound in rat serum at 10 uM.
Data set [9] in a line: Fraction unbound in human serum at 10 uM.
Data set [10] deals with T3, Solute carrier family 2, facilitated glucose transporter member 1 (Homo sapiens) (UniProt P11166).
T3 sequence (whole entry): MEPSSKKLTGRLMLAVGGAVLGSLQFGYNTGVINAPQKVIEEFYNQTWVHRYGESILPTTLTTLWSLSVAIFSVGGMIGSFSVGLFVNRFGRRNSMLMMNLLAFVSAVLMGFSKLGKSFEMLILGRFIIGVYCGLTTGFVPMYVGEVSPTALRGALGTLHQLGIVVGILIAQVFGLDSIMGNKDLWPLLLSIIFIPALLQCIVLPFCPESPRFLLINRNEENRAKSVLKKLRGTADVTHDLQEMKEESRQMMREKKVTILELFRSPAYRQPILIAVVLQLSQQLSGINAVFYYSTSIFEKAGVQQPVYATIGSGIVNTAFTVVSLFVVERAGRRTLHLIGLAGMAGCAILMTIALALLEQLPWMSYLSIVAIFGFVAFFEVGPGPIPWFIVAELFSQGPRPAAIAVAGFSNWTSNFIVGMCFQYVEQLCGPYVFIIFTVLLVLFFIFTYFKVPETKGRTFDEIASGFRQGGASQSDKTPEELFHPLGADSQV
The note with it: 20 uM.

Data set [11] can be described thus: Clearance in rat at 1 mg/kg, po after 1.7 hrs. The note with it: in vivo.
A short description of data set [12]: Volume of distribution at steady state in rat. The note with it: in vivo.
Data set [13] in a line: Elimination half life in intra arterially dosed monkey. The note with it: rhesus monkey, in vivo.
The target in data set [14] is T4, Sodium/glucose cotransporter 2 (Rattus norvegicus, UniProt P53792).
T4 sequence (P53792 whole entry): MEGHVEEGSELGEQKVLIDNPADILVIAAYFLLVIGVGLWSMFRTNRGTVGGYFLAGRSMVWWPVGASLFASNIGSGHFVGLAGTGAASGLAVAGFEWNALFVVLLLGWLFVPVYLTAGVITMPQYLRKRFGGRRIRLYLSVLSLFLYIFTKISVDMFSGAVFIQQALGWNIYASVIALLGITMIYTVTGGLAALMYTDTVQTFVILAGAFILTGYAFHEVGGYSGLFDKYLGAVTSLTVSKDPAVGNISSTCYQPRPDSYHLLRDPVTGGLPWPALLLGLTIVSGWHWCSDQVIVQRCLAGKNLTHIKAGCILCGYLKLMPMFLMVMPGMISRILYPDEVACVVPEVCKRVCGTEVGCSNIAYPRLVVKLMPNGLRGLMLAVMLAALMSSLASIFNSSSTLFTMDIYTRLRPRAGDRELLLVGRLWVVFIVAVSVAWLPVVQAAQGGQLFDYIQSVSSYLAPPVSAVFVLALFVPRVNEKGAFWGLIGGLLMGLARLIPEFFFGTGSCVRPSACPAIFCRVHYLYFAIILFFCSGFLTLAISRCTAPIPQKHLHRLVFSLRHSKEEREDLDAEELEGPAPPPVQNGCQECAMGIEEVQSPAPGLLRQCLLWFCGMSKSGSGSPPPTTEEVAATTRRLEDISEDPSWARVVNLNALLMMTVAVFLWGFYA
The data set is described as follows: Inhibition of rat SGLT2 expressed in CHO cells assessed as inhibition of [14C]AMG accumulation.

Regarding `Cc1cc(O)c(C(=O)CCc2ccc3occc3c2)c(O[C@@H]2O[C@H](CO)[C@@H](O)[C@H](O)[C@H]2O)c1`, in data set [1], the EC50 worked out at 6.6 nM.

As for `CCNC(=O)c1c(O)c(Cc2ccc(OC)cc2)cc([C@@H]2O[C@H](CO)[C@@H](O)[C@H](O)[C@H]2O)c1O`, the EC50 in [1] worked out at 1300 nM.

For the molecule `CCOc1ccc(Cc2cc([C@@H]3O[C@H](CO)[C@@H](O)[C@H](O)[C@H]3O)ccc2Cl)cc1` [DAPAGLIFLOZIN], the results for the half-life in [2], in data set [7] and in data set [13] were 7.4 h, 4.6 h and 3 h, respectively. For the same molecule, in data set [3], the apparent permeability (Papp) was more than 15 ×10⁻⁶ cm/s. This molecule also registered a Cmax at 1.7 h in data set [4] of 600 ng/mL. The molecule also returned a bioavailability in data set [5] of 84%. In addition, the inhibition in [6] and in [10] was 8% throughout. The fraction unbound at 10 µM worked out at 0.03 in data set [8] and 0.04 in data set [9]. In addition, in data set [11], the apparent clearance CL/F at 1.7 h was 4.8 mL/min/kg. For the same molecule, the distribution volume (Vd) in data set [12] turned out to be 1.6 L/kg. The EC50 in data set [14] is 3 nM.

As to `COc1ccc(Cc2ccccc2O[C@@H]2O[C@H](CO)[C@@H](O)[C@H](O)[C@H]2O)cc1` [SERGLIFLOZIN A], the EC50 in data set [1] amounted to 9.2 nM.
